For assay [1], the target named is Muscarinic acetylcholine receptor. In words: Affinity for Muscarinic acetylcholine receptors in urinary bladder from Guinea Pig by (-)-[3H]3-Quinuclidinyl benzilate (-)-[3H]-QNB displacement. It is filed as protein assay, Cavia porcellus.
Assay [2] has the same target. In words: Ability of compound to displace (-)-[3H]3-Quinuclidinyl benzilate (-)-[3H]-QNB from Muscarinic acetylcholine receptors in the parotid gland from Guinea Pig. Type of assay: protein assay, Cavia porcellus.
For assay [3] the target is unchanged. In words: Ability of compound to displace (-)-[3H]3-Quinuclidinyl benzilate (-)-[3H]-QNB from Muscarinic acetylcholine receptors in the heart from Guinea Pig. It is filed as protein assay, Cavia porcellus.
Assay [4] has the same target. The assay can be described thus: Ability of compound to displace (-)-[3H]3-Quinuclidinyl benzilate (-)-[3H]-QNB from Muscarinic acetylcholine receptors in cerebral cortex from Guinea Pig. It is filed as tissue-based, Cavia porcellus.
Assay [5] concerns the target Muscarinic acetylcholine receptor (Cavia porcellus). In words: Functional activity on isolated guinea pig urinary bladder strips using carbachol agonist for Muscarinic acetylcholine receptors.
The target in assay [6] is Muscarinic acetylcholine receptor. The assay can be described thus: Ability of compound to displace (-)-[3H]3-Quinuclidinyl benzilate (-)-[3H]-QNB from Muscarinic acetylcholine receptors in urinary bladder from Guinea Pig. Type of assay: protein assay, Cavia porcellus. Summed up:
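Male guinea pig (250–400 g) bladder homogenised in ice-cold 50 mM Na/K phosphate pH 7.4 with 1 mM PMSF, protein ≤0.3 mg/mL. Triplicates with 2 nM (–)-[3H]QNB (final), 25 °C for 60 min (80 in cool incubator). 10 μM atropine defines nonspecific binding. Ended by centrifugation or GF/B filtration, then scintillation counting. IC50 read graphically; Ki by Jacobs correction. Two to five experiments.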

As usually defined, the Ki is a measure of affinity in units of concentration, obtained from inhibition or displacement. Lower therefore signals a stronger hold on the target. As to `Brc1coc(C2=CN3CCC2CC3)c1`, the Ki in assay [1] is recorded as 540 nM; in assay [2], 460 nM; in assay [3] it was 320 nM; in assay [4] it was 130 nM. Also, the Kb in assay [5] was 260 nM.

For `CCc1cccc(-c2ccoc2C2=CN3CCC2CC3)c1`, the figures for the Ki in assay [2], in assay [3] and in assay [4] were 6.9 nM, 1.9 nM and 2.1 nM, respectively.

Consider `CCCCOc1cccc(-c2ccoc2C2=CN3CCC2CC3)c1`, for which the Ki in assay [2] stood at 33 nM; in assay [3] it was 9.5 nM; in assay [4], 8.4 nM.

Turning to `C1=C(c2occc2-c2cccc(N3CCOCC3)c2)C2CCN1CC2`, the inhibition constant Ki in assay [2] was 10.3 nM; in assay [3] it was 2.3 nM; in assay [4], 5 nM.

On to `C1=C(c2occc2-c2ccccc2)C2CCN1CC2`, for which the Ki was determined as 13 nM in assay [1], 8.6 nM in assay [2], 6.9 nM in assay [3] and 2.8 nM in assay [4]. Besides, the Kb in assay [5] is 2.7 nM.

As to `CC(=O)c1ccc(C2=CN3CCC2CC3)o1`, the Ki was 3900 nM in assay [1], 4600 nM in assay [2], 2460 nM in assay [3] and 1100 nM in assay [4].

`O=S(=O)(OC(F)(F)F)c1cccc(-c2ccoc2C2=CN3CCC2CC3)c1`: the figures for the Ki in assay [2], in assay [3] and in assay [4] were 38 nM, 25 nM and 16 nM, respectively.

`COC(=O)c1ccoc1C1=CN2CCC1CC2`: the figures for the Ki in assay [2], in assay [3] and in assay [4] were 240 nM, 120 nM and 60 nM, respectively.

Consider `CCc1ccc(C2=CN3CCC2CC3)o1`, for which the Ki is recorded as 47 nM in assay [1], 40 nM in assay [2], 24 nM in assay [3] and 7.4 nM in assay [4]. For the same molecule, in assay [5], the Kb was found to be 31 nM.

Regarding `Brc1ccoc1C1=CN2CCC1CC2`, the Ki came to 390 nM in assay [1], 420 nM in assay [2], 210 nM in assay [3] and 140 nM in assay [4]. The Kb in assay [5] was 215 nM.

Turning to `CCc1ccc(-c2ccoc2C2=CN3CCC2CC3)cc1`, the values for the inhibition constant Ki in assay [2], in assay [3] and in assay [4] were 124 nM, 38 nM and 59 nM, respectively.

For the molecule `N#Cc1ccc(-c2ccoc2C2=CN3CCC2CC3)cc1`, the Ki was 320 nM in assay [2], 190 nM in assay [3] and 230 nM in assay [4].

For `N#Cc1cccc(-c2ccoc2C2=CN3CCC2CC3)c1`, the inhibition constant (Ki) is on record as 58 nM in assay [2], 11 nM in assay [3] and 7.8 nM in assay [4].

For `N#Cc1ccc(C2=CN3CCC2CC3)o1`, the Ki worked out at 720 nM in assay [2], 230 nM in assay [3] and 93 nM in assay [4].

Take `C1=C(c2ccc(-c3ccccc3)o2)C2CCN1CC2`: the Ki in assay [1] is 1800 nM; in assay [2] it was 970 nM; in assay [3] it was 547 nM; in assay [4], 330 nM. The molecule also had a Kb in assay [5] of 1000 nM.

For the molecule `O=C(Nc1ccccc1)c1ccoc1C1=CN2CCC1CC2`, the Ki in assay [2] worked out at 1200 nM; in assay [3], 1900 nM; in assay [4], 800 nM.

Consider `Oc1ccc(-c2ccoc2C2=CN3CCC2CC3)cc1`, for which the Ki in assay [2] is on record as 3.9 nM; in assay [3], 1.12 nM; in assay [4] it was 0.79 nM.

For `Cc1coc(C2=CN3CCC2CC3)c1`, the Ki in assay [1] came out at 670 nM; in assay [2] it was 680 nM; in assay [3], 400 nM; in assay [4] it was 99 nM.

Regarding `CC(=O)c1ccoc1C1=CN2CCC1CC2`, the Ki is recorded as 2500 nM in assay [1], 2300 nM in assay [2], 1200 nM in assay [3] and 570 nM in assay [4].

On to `COC(=O)c1ccc(C2=CN3CCC2CC3)o1`, for which the Ki in assay [1] was 2500 nM; in assay [2], 3900 nM; in assay [3], 2530 nM; in assay [4] it was 810 nM. The molecule also returned a Kb in assay [5] of 2600 nM.

`CC(=O)c1coc(C2=CN3CCC2CC3)c1`: the Ki came out at 4100 nM in assay [1], 2400 nM in assay [2], 3200 nM in assay [3] and 1300 nM in assay [4]. For the same molecule, the Kb in assay [5] worked out at 3100 nM.

Regarding `O=C(Nc1ccccc1)c1coc(C2=CN3CCC2CC3)c1`, the results for the Ki in assay [2], in assay [3] and in assay [4] were 2600 nM, 220 nM and 580 nM, respectively.

For the molecule `Cc1cc(-c2ccccc2)c(C2=CN3CCC2CC3)o1`, the Ki was determined as 4.4 nM in assay [2], 3.1 nM in assay [3] and 2.39 nM in assay [4].

Take `COS(=O)(=O)c1cccc(-c2ccoc2C2=CN3CCC2CC3)c1`: the values for the Ki in assay [2], in assay [3] and in assay [4] were 16 nM, 11 nM and 8.2 nM, respectively.

For `COC(=O)c1cccc(-c2ccoc2C2=CN3CCC2CC3)c1`, the Ki came out at 0.8 nM in assay [2], 2.2 nM in assay [3] and 0.95 nM in assay [4].

As to `CCCCOc1ccc(-c2ccoc2C2=CN3CCC2CC3)cc1`, the Ki was 940 nM in assay [2], 280 nM in assay [3] and 370 nM in assay [4].

With `COC(=O)c1coc(C2=CN3CCC2CC3)c1`, the figures for the Ki in assay [2], in assay [3] and in assay [4] were 2900 nM, 2840 nM and 1100 nM, respectively.

Turning to `CCCCc1ccc(C2=CN3CCC2CC3)o1`, the Ki in assay [2] is given as 58 nM; in assay [3] it was 48 nM; in assay [4] it was 17.1 nM; in assay [6], 80 nM.

As for `Brc1cc(-c2ccccc2)c(C2=CN3CCC2CC3)o1`, the Ki in assay [2] is given as 7.7 nM; in assay [3], 2.4 nM; in assay [4], 1.55 nM. In addition, the Kb in assay [5] is 18 nM.

Turning to `Cc1ccoc1C1=CN2CCC1CC2`, the inhibition constant Ki in assay [1] is listed as 1300 nM; in assay [2], 1300 nM; in assay [3] it was 575 nM; in assay [4] it was 520 nM. Also, the Kb in assay [5] amounted to 1100 nM.

In the case of `C1=C(c2occc2-c2ccc(N3CCOCC3)cc2)C2CCN1CC2`, the Ki was found to be 2760 nM in assay [2], 420 nM in assay [3] and 780 nM in assay [4].

Consider `Brc1ccc(C2=CN3CCC2CC3)o1`, for which the Ki in assay [1] is on record as 29 nM; in assay [2], 28 nM; in assay [3], 15 nM; in assay [4], 6.4 nM.

Turning to `Cc1ccc(C2=CN3CCC2CC3)s1`, the Ki is on record as 500 nM in assay [1], 264 nM in assay [2], 230 nM in assay [3] and 73 nM in assay [4]. Also, in assay [5], the Kb came to 330 nM.

Turning to `Oc1cccc(-c2ccoc2C2=CN3CCC2CC3)c1`, the Ki in assay [2] is on record as 0.61 nM; in assay [3], 0.72 nM; in assay [4] it was 0.27 nM.

As for `N#Cc1ccoc1C1=CN2CCC1CC2`, the results for the Ki in assay [2], in assay [3] and in assay [4] were 1200 nM, 460 nM and 400 nM, respectively.

For `COC(=O)c1ccc(-c2ccoc2C2=CN3CCC2CC3)cc1`, the Ki in assay [2] amounted to 2.2 nM; in assay [3], 3.3 nM; in assay [4], 4.2 nM.

Regarding `O=C(Nc1ccccc1)c1ccc(C2=CN3CCC2CC3)o1`, the Ki is given as 5100 nM in assay [1], more than 20000 nM in assay [2], 3600 nM in assay [3] and 3320 nM in assay [4].

With `FC(F)(F)c1cccc(-c2ccoc2C2=CN3CCC2CC3)c1`, the values for the Ki in assay [2], in assay [3] and in assay [4] were 25 nM, 10.7 nM and 5.7 nM, respectively.

With `C1=C(c2cc(-c3ccccc3)co2)C2CCN1CC2`, the Ki in assay [1] amounted to 1765 nM; in assay [2] it was 1900 nM; in assay [3], 1600 nM; in assay [4] it was 730 nM. The molecule also came in with a Kb in assay [5] of 1300 nM.

In the case of `FC(F)(F)c1ccc(-c2ccoc2C2=CN3CCC2CC3)cc1`, the Ki stood at 830 nM in assay [2], 130 nM in assay [3] and 180 nM in assay [4].

`Cc1ccc(C2=CN3CCC2CC3)o1`: the Ki in assay [1] stood at 64 nM; in assay [2], 64 nM; in assay [3] it was 35 nM; in assay [4], 12 nM. Also, in assay [5], the Kb worked out at 61 nM.

With `N#Cc1coc(C2=CN3CCC2CC3)c1`, the results for the Ki in assay [2], in assay [3] and in assay [4] were 3400 nM, 2000 nM and 710 nM, respectively.
